Key:
HepG2 cells = experiment: MTT antiproliferative assay, HepG2; type: cell-based, human
In short: (§1)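 Cells were pre-incubated 24 h at 37 °C under 5% CO2, then exposed to a range of test compound concentrations dissolved in culture medium. MTT (5 mg mL−1 solution) was added for 4 h and formazan dissolved in DMSO. Absorbance was read at 630 nm. IC50 came from a non-linear curve fit, and growth inhibition was also reported.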

Karpas299 cells = experiment: MTT antiproliferative assay, Karpas299; type: cell-based
In short: as §1

PC-3 cells = experiment: MTT antiproliferative assay, PC-3; type: cell-based; settings: Homo sapiens, PC-3, read-out: Antiproliferative activity IC50
In short: as §1

MCF-7 cells = experiment: MTT antiproliferative assay, MCF-7; type: cell-based; settings: Homo sapiens, MCF7, read-out: Antiproliferative activity IC50
In short: as §1

A549 cells = experiment: MTT antiproliferative assay, A549; type: cell-based; settings: Homo sapiens, A549, read-out: Antiproliferative activity IC50
In short: as §1

IC50 (HepG2 cells; Homo sapiens, HepG2, read-out: Antiproliferative activity IC50)	IC50 (PC-3 cells)	IC50 (Karpas299 cells; Homo sapiens, KARPAS-299, read-out: Antiproliferative activity IC50)	IC50 (MCF-7 cells)	IC50 (A549 cells)	Compound	growth inhibition (HepG2 cells; HepG2, 2 μg mL^−1, MTT)	growth inhibition (HepG2 cells; HepG2, 20 μg mL^−1, MTT)	growth inhibition (Karpas299 cells; Karpas299, 2 μg mL^−1, MTT)	growth inhibition (Karpas299 cells; Karpas299, 20 μg mL^−1, MTT)	inhibition at 2 µg/mL (HepG2 cells; Homo sapiens, HepG2, read-out: growth inhibition, HepG2, 2 μg mL^−1, MTT)	inhibition at 20 µg/mL (HepG2 cells; Homo sapiens, HepG2, read-out: growth inhibition, HepG2, 20 μg mL^−1, MTT)
–	–	–	–	–	CC1(C)[C@@H](O)CC[C@]2(C)[C@H]3C(=O)C=C4[C@@H]5C[C@@](C)(C(=O)N6CCN(C(=O)c7ccc(Cl)cc7)CC6)CC[C@]5(C)CC[C@@]4(C)[C@]3(C)CC[C@@H]12 [Compound 4i, 3β-Hydroxy-30-(4-(4-chlorobenzoyl)-1-piperazinyl)-olean-12-ene-11,30-dione]	0.00%	19.10%	0.00%	12.76%	–	–
10.6 µM	7.33 µM	2.82 µM	4.09 µM	1.49 µM	C[C@@H](Oc1cc(-c2cnn(C3CCNCC3)c2)cnc1N)c1c(Cl)ccc(F)c1Cl [Crizotinib]	–	–	–	–	27.1%	97.8%

— PMC9050490 (RSC Advances, 2020)
